Assay outcomes as filed in PubChem.
Hits are enriched below; roughly 1.8% of the tested compounds scored in any of these assays.
PREPL inh: inhibits the human prolyl oligopeptidase-like enzyme | recombinant PREPL, fluorescence polarization activity-based probe | inhibition, % at 5.96 µM | 0.68% of 320,000 active | AID 2751; in the data active = inhibition above about 43%;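 also: 0% = enzyme with DMSO and 100% = wells lacking enzyme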
SKN-1 inh: inhibitors of C. elegans SKN-1 | 0.49% of 360,000 active | C. elegans VP596 Pgst-4::GFP/RFP ratio, acrylamide-induced, 24 h | inhibition, % at 21.8 µM;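 active = interference check ratio from 0.5 to 1.5 plus GFP to RFP signal ratio inhibition reaching or exceeding a fixed threshold, cut at about 30% in these data, passing the limit was not always enough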
Tb MetRS inh: blocks T. brucei methionyl-tRNA synthetase activity. purified T. brucei MetRS, ATP depletion, Kinase-Glo luminescence. 0.4% of 360,000 active. AID 624268. inhibition, % at 11.9 µM;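 active = inhibition above a per-plate cutoff of the control wells' mean inhibition plus 3 SD, cut at about 5.5% in these data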;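 also: 0% = DMSO wells median and 100% = median of wells with control inhibitor compound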
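Assay system: T. brucei methionyl-tRNA synthetase, purified | Medium: HEPES buffer with MgCl2, KCl, DTT, spermine, BSA, pyrophosphatase | Compound: 11.9 µM single point | Incubation: 15 min enzyme-compound preincubation, 2 h reaction, 10 min detection, 25 °C | Measured by: Kinase-Glo luciferase luminescence reporting remaining unconsumed ATP | Measure: % inhibition normalized to control-well medians | Replication: Singlicate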
eLon inh: E. coli protease La inhibition. inhibition, % at 7.94 µM. purified E. coli Lon protease, fluorescence polarization. P0A9M0. 0.42% of 360,000 active; in the data active = inhibition above about 13%, passing the limit was not always enough;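 also: 0% = enzyme with probe and DMSO and 100% = no enzyme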
Target sequence (P0A9M0 whole entry, looked up): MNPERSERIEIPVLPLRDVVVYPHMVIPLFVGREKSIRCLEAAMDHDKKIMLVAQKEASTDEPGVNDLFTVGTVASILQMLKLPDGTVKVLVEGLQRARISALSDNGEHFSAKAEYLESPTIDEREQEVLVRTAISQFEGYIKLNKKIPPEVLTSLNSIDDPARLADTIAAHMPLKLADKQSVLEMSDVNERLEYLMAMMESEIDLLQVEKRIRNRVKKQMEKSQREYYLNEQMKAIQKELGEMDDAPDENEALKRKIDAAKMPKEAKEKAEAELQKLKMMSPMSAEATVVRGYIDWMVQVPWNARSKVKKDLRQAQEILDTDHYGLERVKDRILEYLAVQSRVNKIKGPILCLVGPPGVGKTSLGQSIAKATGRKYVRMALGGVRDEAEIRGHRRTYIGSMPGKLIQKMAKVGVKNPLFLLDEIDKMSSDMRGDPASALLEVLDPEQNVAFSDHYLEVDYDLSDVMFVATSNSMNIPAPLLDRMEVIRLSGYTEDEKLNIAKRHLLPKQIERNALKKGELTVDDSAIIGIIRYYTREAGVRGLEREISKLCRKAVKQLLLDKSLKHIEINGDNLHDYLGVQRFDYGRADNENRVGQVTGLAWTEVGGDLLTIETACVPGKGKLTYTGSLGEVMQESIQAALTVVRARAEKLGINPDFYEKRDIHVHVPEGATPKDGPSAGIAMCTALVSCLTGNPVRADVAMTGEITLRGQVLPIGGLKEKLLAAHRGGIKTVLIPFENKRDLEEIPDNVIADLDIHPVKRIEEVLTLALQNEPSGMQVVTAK
MT1-MMP act inh: blocks activation of human MT1-MMP. P50281. GFP/RFP ratio change, % at 20 µM. HT1080 RFP-PRO-GFP cells, GFP/RFP ratio fluorescence, overnight; percent of plate control window, DMSO zero. 0.061% of 360,000 active. AID 651647;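 active = GFP/RFP ratio change of at least 30% with cell ATP level not reduced by more than half and red fluorescence within 50% of control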
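Compound: 20 µM single dose, 1% DMSO / System: HT1080 RFP-PRO-GFP cells / Controls: DMSO and RFP-L50D-GFP cell wells / Read-out basis: GFP/RFP fluorescence ratio / Schedule: overnight compound exposure at 37 °C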
iPSC survival up: hiPSC single-cell survival enhancement | ATPlite luminescence; 100% = ROCK inhibitor wells, 0% = DMSO | survival enhancement, % at 20 µM | 0.044% of 360,000 active; in the data active = survival enhancement above about 18%;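 also: cells exposed to compounds for 16 hours before the ATP read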
Tb MetRS conf: confirmation of Trypanosoma brucei MetRS inhibitors; AID 624412; inhibition, % at 11.9 µM; shares compounds with Tb MetRS inh; T. brucei MetRS enzyme, luminescence (ATP depletion); 93% of 1,400 active; in the data active = inhibition above about 7%
Jurkat tox: kills Jurkat cells in T. brucei MetRS counterscreen; shares compounds with Tb MetRS inh; inhibition, % at 8.3 µM; 12% of 1,400 active; Jurkat cells viability, ATP luminescence; in the data active = inhibition above about 15%;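 also: 0% = vehicle and 100% = reference inhibitor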
Tb MetRS inh FP: inhibits T. brucei methionyl tRNA synthetase in orthogonal FP test | shares compounds with Tb MetRS inh | purified T. brucei MetRS, fluorescence polarization | inhibition, % at 11.9 µM | 44% of 1,400 active | AID 651607; in the data active = inhibition above about 17%;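 also: 0% = vehicle wells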
* hit, by the source's call; . = no result given.

SMILES	PREPL inh	SKN-1 inh	Tb MetRS inh	eLon inh	MT1-MMP act inh	iPSC survival up	Tb MetRS conf	Jurkat tox	Tb MetRS inh FP
COc1ccc(NC(=O)CC2C(=O)N(c3ccccc3)C(=O)N2CCc2cccs2)cc1 (centres undefined)	28	13	32*	-2	6	-1	46*	-1	24*
CCOC(=O)C1CCN(c2ncnc3c2[nH]c2cccc(OC)c23)CC1	11	14	0	12	5	-1	.	.	.
CC(C)Cc1nnc(NC(=O)Nc2ccccc2)s1	-20	6	16*	-11	7	0	32*	-4	11
C[C@]1(CC/C(=C/CO)CO)[C@H](C=O)CC[C@@]23COC(=O)C2=CCC[C@@H]31	.	-5	1	4	5	2	.	.	.
O=C(NCc1cccc(Cl)c1)c1cnn2c1NC(c1ccco1)CC2C(F)(F)F (centres undefined)	0	6	10*	-11	3	-1	23*	1	14
Cc1cc(SCC(=O)N/N=C/c2ccc(O)c(O)c2O)c(C)cc1Br	1	16	76*	-3	-19	0	103*	56*	84*
O=C(c1cccs1)N1CCN(S(=O)(=O)c2ccc(F)cc2)CC1	16	.	.	.	.	.	.	.	.
CN(C)c1ccc(N=Nc2ccccc2Br)cc1	6	18	0	0	7	-1	.	.	.
O=[N+]([O-])c1ccc2nc(SCc3cn4ccccc4n3)[nH]c2c1	8	7	17*	0	3	2	35*	-3	21*
Cc1cccc(NC2=C(NCCO)C(=O)c3ccccc3C2=O)c1	17	2	1	-6	-3	0	.	.	.
COc1ccccc1NC(=O)c1nnn(CC(=O)Nc2cccc(SC)c2)c1N	12	-14	6.0*	0	5	-1	7.6*	-2	15
CCCc1cnc(Nc2nc(C(N)Cc3ccc(C(F)(F)F)cc3)cs2)nc1 (centres undefined)	.	15	0	-1	-6	-5	.	.	.
O=C(NCCc1nc2ccccc2[nH]1)c1ccc(Cl)c([N+](=O)[O-])c1	3	0	94*	-5	3	0	100*	6	97*
COC(=O)c1ccc(-n2cncn2)c([N+](=O)[O-])c1	6	-4	16*	12	-6	1	35*	-5	6
CCSc1nsc(NC(=O)Nc2ccccc2F)n1	-1	19	7.0*	0	2	0	13*	5	6
O=C(NCc1ccco1)c1cccc2c(-c3ccc(F)c(F)c3)coc12	.	22	0	-6	1	1	.	.	.
O=C(c1ccc(-n2cncn2)c([N+](=O)[O-])c1)N1CCN(c2cccc(Cl)c2)CC1	25	-7	5.8*	-4	1	0	20*	5	6
CSC[C@H]1CN(CCc2ccccc2)C(=O)[C@@H]1CC(=O)Nc1ccc(Br)cc1	.	7	15*	-9	3	2	37*	7	12
COc1ccc(NC(=O)c2ccc(-n3cncn3)c([N+](=O)[O-])c2)cc1OC	6	3	15*	6	7	0	59*	3	33*
COc1cc(CN2CC(=O)N(c3ccc(C)c(Cl)c3)C2=S)cc(OC)c1OC	-9	-27	-1	1	-3	0	.	.	.
NS(=O)(=O)c1cccc(NC(=O)CN2CCc3ccccc32)c1	0	8	9.2*	-1	-3	1	9.7*	11	6
CCc1ccc(NC(=O)c2ccc(-n3cncn3)c([N+](=O)[O-])c2)cc1	22	16	13*	7	4	0	39*	1	20*
O=C(NCCCCc1ccccc1)Nc1ccc(F)cc1	-5	-8	15*	-8	2	0	32*	-1	21*
CCN1C/C(=C\c2cc(OC)c(OC)c(OC)c2)C2=NN(c3ccccc3)C(c3cc(OC)c(OC)c(OC)c3)C2C1 (centres undefined)	.	5	0	-10	-1	-2	.	.	.
NNc1nc2ccccc2nc1C(F)(F)F	6	11	-1	1	3	0	.	.	.
SMILES	PREPL inh	SKN-1 inh	Tb MetRS inh	eLon inh	MT1-MMP act inh	iPSC survival up	Tb MetRS conf	Jurkat tox	Tb MetRS inh FP
Cc1ccc(F)c(C(=O)N2CCCC(C)(C(=O)NS(=O)(=O)C3CC3)C2)c1F (centres undefined)	.	7	0	-8	2	-1	.	.	.
Fc1ccc(CSc2ccc(-c3ccco3)nn2)cc1	5	22	-1	-10	3	2	.	.	.
O=C(CC1SC(=Nc2ccccc2)N(Cc2ccccn2)C1=O)Nc1ccc(Br)cc1 (centres undefined)	16	13	19*	-3	-8	0	38*	3	16
O=C(C1CCN(c2nc(-c3ccccc3)nc3c2CCC3)CC1)N1CCCC1	5	13	0	-1	-4	0	.	.	.
CCOc1cccc2sc(N(CCN(C)C)C(=O)c3cc4ccccc4cc3OC)nc12	-36	-7	-1	-7	-3	0	.	.	.
O=C(NCc1nc2ncc(Br)cc2[nH]1)c1ccccc1	-3	15	6.8*	-1	0	1	16*	1	8
COc1cc2sc3cc(NCCCN4CCOCC4)ccc3c(=O)c2cc1OC	23	1	0	9	14	-2	.	.	.
O=C(Nc1ccc(F)c(F)c1)c1ccc(-n2cncn2)c([N+](=O)[O-])c1	15	-25	37*	3	5	0	58*	13	29*
COc1ccc(-c2ccc(C(=O)N3CCN(C)CC3)c3occc23)c(C)c1	.	0	-1	-2	12	-2	.	.	.
O=C(O)CCCCCn1c(SCC(=O)c2ccc(O)c(O)c2)nc2ccsc2c1=O	12	-1	6.2*	6	1	0	14*	0	36*
Cc1ccc(C)c(C(O)c2ncc(-c3ccc4ccccc4c3)[nH]2)c1 (centres undefined)	.	11	2	-9	4	1	.	.	.
Cc1ccc(NC(=O)CCC(=O)OCc2ccc(Br)cc2)cc1	-7	6	17*	3	6	0	26*	-6	12
Cc1nc2nc(SCc3nc4ccccc4[nH]3)[nH]c2cc1Br	-14	-2	13*	-2	5	0	18*	0	12
